Activity calls are given as the source filed them. No cut-off for these calls is given here.
Experiments:
[1] = molecular target: 5-hydroxytryptamine receptor 1D (Homo sapiens) (UniProt P28221); assay: Displacement of [3H]-GR125743 from recombinant human 5-HT1DR expressed in HEKT cell membranes at 10 uM after 90 mins by scintillation counting method relative to control
[2] = molecular target: D(1A) dopamine receptor (Homo sapiens) (UniProt P21728); assay: Displacement of [3H]-SCH23390 from recombinant human D1R expressed in HEKT cell membranes at 10 uM after 90 mins by scintillation counting method relative to control
Chain of D(1A) dopamine receptor (Homo sapiens) (P21728 whole entry): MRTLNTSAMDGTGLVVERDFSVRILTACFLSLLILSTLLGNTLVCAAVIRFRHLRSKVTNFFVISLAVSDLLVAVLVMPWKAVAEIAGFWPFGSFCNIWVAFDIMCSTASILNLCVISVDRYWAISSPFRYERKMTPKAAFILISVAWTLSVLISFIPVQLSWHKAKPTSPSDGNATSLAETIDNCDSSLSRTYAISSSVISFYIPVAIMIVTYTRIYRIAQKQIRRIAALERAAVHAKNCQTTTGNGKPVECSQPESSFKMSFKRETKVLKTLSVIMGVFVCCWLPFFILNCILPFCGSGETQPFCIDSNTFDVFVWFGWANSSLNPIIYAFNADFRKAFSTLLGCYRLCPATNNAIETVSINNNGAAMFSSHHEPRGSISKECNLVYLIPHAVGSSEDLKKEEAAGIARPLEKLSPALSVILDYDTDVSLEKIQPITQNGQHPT

[3] = Terminal half life in Sprague-Dawley rat at 5 mg/kg, iv administered as single dose; type: ADME, organism-based; conditions: in vivo
[4] = AUC (0 to infinity) in Sprague-Dawley rat at 10 mg/kg, po administered as single dose; type: ADME, organism-based; set-up: dose 10 mg/kg, time infinity, route oral; conditions: in vivo
Rattus norvegicus [5] = assay: Suppression of spontaneous locomotor activity in Sprague-Dawley rat assessed as reduction in total vertical activity at 5 mg/kg, ip administered as single dose measured for 30 mins; type: functional, organism-based
Procedure, shortened: (§1)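 Male Sprague–Dawley rats naive to activity monitors (n = 7–8/group) received saline (1 mL/kg ip) or compound (0.5, 1 or 5 mg/kg ip) immediately before testing. Ambulations and vertical counts were taken in 5 min bins for 90 min and totalled over the first 30 min. Analysis: one-way ANOVA with Dunnett's comparisons to vehicle.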

[6] = molecular target: Alpha-2A adrenergic receptor (Homo sapiens) (UniProt P08913); assay: Displacement of [3H]-rauwolscine from recombinant human alpha-2A adrenergic receptor expressed in MDCK cell membranes at 10 uM after 90 mins by scintillation counting method relative to control
Chain of Alpha-2A adrenergic receptor (Homo sapiens) (P08913 whole entry): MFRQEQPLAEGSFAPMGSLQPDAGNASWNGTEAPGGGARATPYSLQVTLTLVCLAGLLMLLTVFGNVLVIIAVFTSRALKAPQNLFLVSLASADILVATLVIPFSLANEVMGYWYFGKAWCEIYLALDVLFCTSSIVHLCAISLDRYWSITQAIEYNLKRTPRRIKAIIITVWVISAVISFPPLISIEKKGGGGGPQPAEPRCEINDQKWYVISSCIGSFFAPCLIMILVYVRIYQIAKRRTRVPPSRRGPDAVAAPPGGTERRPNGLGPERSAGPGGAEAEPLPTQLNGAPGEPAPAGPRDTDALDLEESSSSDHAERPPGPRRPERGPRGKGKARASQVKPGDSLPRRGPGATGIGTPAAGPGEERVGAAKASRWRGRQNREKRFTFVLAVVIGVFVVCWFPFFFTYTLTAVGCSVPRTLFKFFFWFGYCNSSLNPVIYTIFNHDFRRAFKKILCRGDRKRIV
Procedure, shortened: (§2)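 Single-concentration screen at 10 μM test compound, each target labelled with the radioligand given in the line. The read-out is mean % inhibition of specific radioligand binding (n = 4). Targets above 50% inhibition went on to full competition isotherms, and Ki came from best-fit IC50 by the Cheng–Prusoff equation.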

[7] = molecular target: 5-hydroxytryptamine receptor 3A (Homo sapiens) (UniProt P46098); assay: Displacement of [3H]-LY278584 from recombinant human 5-HT3R expressed in HEK cell membranes at 10 uM after 90 mins by scintillation counting method relative to control
Chain of 5-hydroxytryptamine receptor 3A (Homo sapiens) (P46098 whole entry): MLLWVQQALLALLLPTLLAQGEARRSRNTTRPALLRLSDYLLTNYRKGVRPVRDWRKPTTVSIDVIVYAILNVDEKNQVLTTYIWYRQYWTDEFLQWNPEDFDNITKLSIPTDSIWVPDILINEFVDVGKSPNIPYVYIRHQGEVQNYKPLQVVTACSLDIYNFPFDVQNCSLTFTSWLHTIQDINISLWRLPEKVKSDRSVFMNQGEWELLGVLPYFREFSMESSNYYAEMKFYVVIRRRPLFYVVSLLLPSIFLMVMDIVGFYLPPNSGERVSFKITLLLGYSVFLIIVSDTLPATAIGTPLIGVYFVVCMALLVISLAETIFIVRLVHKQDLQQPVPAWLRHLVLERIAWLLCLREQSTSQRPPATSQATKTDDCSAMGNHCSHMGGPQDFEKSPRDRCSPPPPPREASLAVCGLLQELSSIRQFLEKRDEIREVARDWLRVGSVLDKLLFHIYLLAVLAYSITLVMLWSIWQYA

[8] = molecular target: D(1B) dopamine receptor (Homo sapiens) (UniProt P21918); assay: Displacement of [3H]-SCH23390 from recombinant human D5R expressed in HEKT cell membranes at 10 uM after 90 mins by scintillation counting method relative to control
Chain of D(1B) dopamine receptor (Homo sapiens) (P21918 whole entry): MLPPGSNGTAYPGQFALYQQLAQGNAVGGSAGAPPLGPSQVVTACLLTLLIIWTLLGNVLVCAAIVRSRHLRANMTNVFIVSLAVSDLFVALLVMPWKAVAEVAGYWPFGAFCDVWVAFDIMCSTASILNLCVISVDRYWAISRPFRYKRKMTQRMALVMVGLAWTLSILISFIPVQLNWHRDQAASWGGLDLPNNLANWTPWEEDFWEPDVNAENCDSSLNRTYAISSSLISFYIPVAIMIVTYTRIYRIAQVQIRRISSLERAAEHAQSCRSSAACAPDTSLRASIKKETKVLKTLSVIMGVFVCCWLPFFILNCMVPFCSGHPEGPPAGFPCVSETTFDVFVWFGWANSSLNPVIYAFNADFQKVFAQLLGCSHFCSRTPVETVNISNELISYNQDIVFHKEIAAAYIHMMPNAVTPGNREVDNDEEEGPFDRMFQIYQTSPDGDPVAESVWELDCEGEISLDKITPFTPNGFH

[9] = molecular target: 5-hydroxytryptamine receptor 6 (Homo sapiens) (UniProt P50406); assay: Displacement of [3H]-LSD from recombinant human 5-HT6R expressed in HEK cell membranes at 10 uM after 90 mins by scintillation counting method relative to control
Chain of 5-hydroxytryptamine receptor 6 (Homo sapiens) (P50406 whole entry): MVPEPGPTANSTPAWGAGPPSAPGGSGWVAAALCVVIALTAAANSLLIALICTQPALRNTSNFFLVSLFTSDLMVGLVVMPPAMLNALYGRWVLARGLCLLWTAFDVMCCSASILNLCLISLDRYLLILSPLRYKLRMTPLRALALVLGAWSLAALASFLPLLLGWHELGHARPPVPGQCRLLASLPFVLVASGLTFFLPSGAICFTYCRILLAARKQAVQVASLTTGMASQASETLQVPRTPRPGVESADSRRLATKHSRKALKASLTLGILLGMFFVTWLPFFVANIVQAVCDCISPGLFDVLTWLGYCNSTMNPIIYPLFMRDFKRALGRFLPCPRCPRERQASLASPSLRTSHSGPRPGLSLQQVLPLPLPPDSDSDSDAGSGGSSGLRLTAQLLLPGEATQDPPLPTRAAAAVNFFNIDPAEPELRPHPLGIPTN

[10] = molecular target: D(3) dopamine receptor (Homo sapiens) (UniProt P35462); assay: Displacement of [3H]-N-methylspiperone from recombinant human D3R expressed in HEK cell membranes at 10 uM after 90 mins by scintillation counting method relative to control; procedure, shortened: as §2
Chain of D(3) dopamine receptor (Homo sapiens) (P35462 whole entry): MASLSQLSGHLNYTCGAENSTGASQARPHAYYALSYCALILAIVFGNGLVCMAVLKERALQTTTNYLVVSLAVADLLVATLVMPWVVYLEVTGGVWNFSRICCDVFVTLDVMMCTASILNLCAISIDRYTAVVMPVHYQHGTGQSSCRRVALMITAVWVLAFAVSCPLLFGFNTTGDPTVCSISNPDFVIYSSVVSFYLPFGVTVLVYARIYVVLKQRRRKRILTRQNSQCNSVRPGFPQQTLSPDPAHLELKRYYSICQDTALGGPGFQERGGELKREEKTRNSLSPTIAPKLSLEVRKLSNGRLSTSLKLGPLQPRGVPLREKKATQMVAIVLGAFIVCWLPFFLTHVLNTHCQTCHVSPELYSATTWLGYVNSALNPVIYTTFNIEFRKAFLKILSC

CHO = assay: Cytotoxicity against CHO cells at 0.1 to 1000 nM after 1 hrs by LDH release assay; type: cell-based, Cricetulus griseus; conditions: chinese hamster, 1 µM
Procedure, shortened: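 Lactate dehydrogenase release assay for cytotoxicity, compounds tested at 0.1 nM and 1 μM.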

Rattus norvegicus [11] = assay: Suppression of spontaneous locomotor activity in Sprague-Dawley rat assessed as reduction in total ambulation at 5 mg/kg, ip administered as single dose measured for 30 mins; type: functional, organism-based; procedure, shortened: as §1
[12] = Oral bioavailability in Sprague-Dawley rat at 10 mg/kg administered as single dose; type: ADME, organism-based; conditions: in vivo
[13] = molecular target: 5-hydroxytryptamine receptor 5A (Homo sapiens) (UniProt P47898); assay: Displacement of [3H]-LSD from recombinant human 5-HT5AR expressed in Flp-IN CHO cell membranes at 10 uM after 90 mins by scintillation counting method relative to control
Chain of 5-hydroxytryptamine receptor 5A (Homo sapiens) (P47898 whole entry): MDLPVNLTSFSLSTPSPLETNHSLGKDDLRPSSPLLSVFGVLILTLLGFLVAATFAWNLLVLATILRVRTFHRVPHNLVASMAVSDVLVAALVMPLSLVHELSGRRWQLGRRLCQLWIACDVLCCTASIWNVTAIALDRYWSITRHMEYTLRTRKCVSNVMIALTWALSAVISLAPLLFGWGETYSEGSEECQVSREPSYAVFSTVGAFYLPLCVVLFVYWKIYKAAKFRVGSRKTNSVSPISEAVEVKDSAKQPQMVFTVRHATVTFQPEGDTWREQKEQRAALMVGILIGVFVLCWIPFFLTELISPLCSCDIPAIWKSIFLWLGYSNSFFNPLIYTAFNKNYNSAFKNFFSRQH

[14] = molecular target: 5-hydroxytryptamine receptor 7 (Homo sapiens) (UniProt P34969); assay: Displacement of [3H]-LSD from recombinant human 5-HT7R expressed in HEK cell membranes at 10 uM after 90 mins by scintillation counting method relative to control
Chain of 5-hydroxytryptamine receptor 7 (Homo sapiens) (P34969 whole entry): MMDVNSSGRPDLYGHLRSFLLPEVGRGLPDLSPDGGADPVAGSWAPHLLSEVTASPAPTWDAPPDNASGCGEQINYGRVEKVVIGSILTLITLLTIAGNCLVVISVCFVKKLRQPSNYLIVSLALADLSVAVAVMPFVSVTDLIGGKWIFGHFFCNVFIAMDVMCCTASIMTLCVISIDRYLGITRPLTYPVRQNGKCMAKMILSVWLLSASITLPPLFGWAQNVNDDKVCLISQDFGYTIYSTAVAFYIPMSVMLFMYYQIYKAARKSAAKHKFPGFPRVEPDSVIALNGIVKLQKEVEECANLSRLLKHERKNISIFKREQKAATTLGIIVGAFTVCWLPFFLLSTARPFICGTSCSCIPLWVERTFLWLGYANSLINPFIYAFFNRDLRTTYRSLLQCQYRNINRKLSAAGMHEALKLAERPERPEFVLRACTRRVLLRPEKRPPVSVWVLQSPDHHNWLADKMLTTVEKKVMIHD

Rattus norvegicus [15] = assay: Increase in WAY163909-induced suppression of spontaneous locomotor activity in Sprague-Dawley rat assessed as reduction in total vertical activity at 5 mg/kg, ip cotreated with WAY163909 at 15 mins post 5-HT2C antagonist SB242084 treatment measured for 30 mins; type: functional, organism-based
Procedure, shortened: (§3)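 Rats (n = 9–10/group) received SB242084 (1 mg/kg ip) or vehicle (8% 2-hydroxypropyl-β-cyclodextrin) 15 min before ip WAY163909 (1 mg/kg) plus compound (5 mg/kg). They were placed in monitors immediately; ambulations and vertical activity were totalled over 30 min. Analysis: ANOVA with Bonferroni comparisons.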

5-HT2B receptor = 5-HT2B receptor (Homo sapiens, UniProt P41595); assay: Displacement of [3H]-LSD from recombinant human 5-HT2BR expressed in HEK cell membranes at 10 uM after 90 mins by scintillation counting method relative to control; conditions: probe [3H]-LSD
Chain of 5-HT2B receptor (P41595 whole entry): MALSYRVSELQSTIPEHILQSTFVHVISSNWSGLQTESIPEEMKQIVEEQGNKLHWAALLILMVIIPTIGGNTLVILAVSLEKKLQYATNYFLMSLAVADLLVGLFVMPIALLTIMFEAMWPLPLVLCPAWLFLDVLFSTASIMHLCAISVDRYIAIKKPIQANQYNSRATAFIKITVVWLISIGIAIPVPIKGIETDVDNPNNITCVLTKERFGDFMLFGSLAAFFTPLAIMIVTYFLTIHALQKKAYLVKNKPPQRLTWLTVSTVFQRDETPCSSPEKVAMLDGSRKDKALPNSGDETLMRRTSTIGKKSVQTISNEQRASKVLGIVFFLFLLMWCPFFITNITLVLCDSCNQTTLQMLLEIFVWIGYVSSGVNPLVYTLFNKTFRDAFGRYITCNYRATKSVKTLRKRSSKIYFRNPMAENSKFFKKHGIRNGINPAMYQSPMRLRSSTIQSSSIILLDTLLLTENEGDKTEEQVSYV

[16] = AUC (0 to infinity) in Sprague-Dawley rat at 5 mg/kg, iv administered as single dose; type: ADME, organism-based; set-up: dose 5 mg/kg, time infinity, route intravenous; conditions: in vivo
Rattus norvegicus [17] = assay: Drug discrimination in WAY163909-trained Sprague-Dawley rat assessed as increase in WAY163909-appropriate lever responding at 1 mg/kg, ip co-treated with WAY163909 15 mins prior to test relative to control; type: functional
[18] = molecular target: 5-hydroxytryptamine receptor 1E (Homo sapiens) (UniProt P28566); assay: Displacement of [3H]-5-HT from recombinant human 5-HT1ER expressed in HEK cell membranes at 10 uM after 90 mins by scintillation counting method relative to control
Chain of 5-hydroxytryptamine receptor 1E (Homo sapiens) (P28566 whole entry): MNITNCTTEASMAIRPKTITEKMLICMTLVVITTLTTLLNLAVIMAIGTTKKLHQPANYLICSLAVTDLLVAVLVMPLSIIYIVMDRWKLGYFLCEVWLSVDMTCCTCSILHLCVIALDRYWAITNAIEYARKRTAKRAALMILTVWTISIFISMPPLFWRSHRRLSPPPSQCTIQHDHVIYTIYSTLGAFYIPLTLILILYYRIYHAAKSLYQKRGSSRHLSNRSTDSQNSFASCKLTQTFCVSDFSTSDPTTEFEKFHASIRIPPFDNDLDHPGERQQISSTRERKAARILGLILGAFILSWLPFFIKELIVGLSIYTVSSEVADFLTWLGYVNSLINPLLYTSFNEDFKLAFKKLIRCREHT

Rattus norvegicus [19] = assay: Increase in WAY163909-induced suppression of spontaneous locomotor activity in Sprague-Dawley rat assessed as reduction in total vertical activity at 5 mg/kg, ip administered as single dose measured for 30 mins; type: functional, organism-based; procedure, shortened: as §3

Chain of 5-hydroxytryptamine receptor 1D (Homo sapiens) (P28221 whole entry): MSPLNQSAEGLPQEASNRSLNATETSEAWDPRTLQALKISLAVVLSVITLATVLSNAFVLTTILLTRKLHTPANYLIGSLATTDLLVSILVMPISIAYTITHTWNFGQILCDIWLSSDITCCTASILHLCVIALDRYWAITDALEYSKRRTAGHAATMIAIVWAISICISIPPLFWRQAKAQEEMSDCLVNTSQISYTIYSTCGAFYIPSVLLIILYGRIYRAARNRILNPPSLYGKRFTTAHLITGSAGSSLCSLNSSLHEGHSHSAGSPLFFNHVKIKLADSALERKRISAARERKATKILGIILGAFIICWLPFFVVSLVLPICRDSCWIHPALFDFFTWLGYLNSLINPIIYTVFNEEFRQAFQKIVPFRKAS

In the case of `CCCCCCCCCCC[C@@H]1CCN[C@H](C(=O)NCC(O)CO)C1` (relative stereo), the inhibition [1] is reported as 5.5%, the inhibition [2] is reported as 29.3% and the “beta t1/2” value [3] is reported as 6.59 h. For the same compound, the AUC [4] was 737 ng·h/mL, the Activity (Rattus norvegicus [5]) was “Active” and the inhibition [6] was 85.1%. It also gave an inhibition [7] of 27%, an inhibition [8] of 32.5% and an inhibition [9] of 18.1%. For the same compound, the inhibition [10] was 71.4%, the Activity (CHO) was “Non-Toxic” and the Activity (Rattus norvegicus [11]) was “Active”. For the same compound, the F [12] was 39.1%, the inhibition [13] was 17.2% and the inhibition [14] was 26.8%. For the same compound, the Activity (Rattus norvegicus [15]) was “Active”, the inhibition at 1.5 h, 10 µM (5-HT2B receptor) was 15.1% and the AUC [16] was 939 ng·h/mL. For the same compound, the Emax at 1 mg/kg (Rattus norvegicus [17]) was 45%, the inhibition [18] was 0.7% and the Activity (Rattus norvegicus [19]) was “Active”.

— ChEMBL document CHEMBL4308830, “Design, Synthesis, and Characterization of 4-Undecylpiperidine-2-carboxamides as Positive Allosteric Modulators of the Serotonin (5-HT) 5-HT2C Receptor” (J Med Chem, 2018)
